Source: ChEMBL document CHEMBL2375279, “Synthesis and biological evaluation of helioxanthin analogues” (Bioorg Med Chem, 2013)
Calls of active or inactive are those of the source. The calls are words filed in the database; no cut-off is given here.

Columns and labels:
Hepatitis B virus [1] = assay: Antiviral activity against Hepatitis B virus infected in human HepA2 cells assessed as inhibition of viral surface antigen production after 2 days by enzyme immunoassay; type: functional, organism-based; conditions: for EC50: HepA2, 48 h
Outline: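 HepA2 cells (HepG2 transfected with two tandem HBV genome repeats, secreting HBsAg) were seeded at 3 × 10^4 per well (96-well) or 1 × 10^5 per well (24-well) in DMEM with 10% FCS for 24 h. They were washed twice with PBS pH 7.0 and treated with graded concentrations in serum-free DMEM for 48 h. Medium HBsAg was measured by enzyme immunoassay. EC50 is the concentration giving 50% of untreated HBsAg. Mean ± S.D., n = 3.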

[2] = Cytotoxicity against human HepA2 cells after 2 days by MTT assay; type: cell-based
Outline: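 HepA2 cells were seeded in DMEM with 10% FCS, attached for 24 h, washed with PBS pH 7.0, and then exposed to various compound concentrations in serum-free DMEM for 48 h. Viable cell number in each well was then determined by MTT assay.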

Hepatitis B virus [3] = assay: Antiviral activity against Hepatitis B virus infected in human HepA2 cells assessed as inhibition of viral core promoter activity at 3 uM after 24 hrs by luciferase reporter gene assay; conditions: HepA2, 24 h
Hepatitis B virus [4] = assay: Antiviral activity against Hepatitis B virus infected in human 1.3ES2 cells assessed as reduction of viral RNA level at 5 uM after 48 hrs by Northern blot analysis; type: functional, organism-based
Outline: (§1)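 1.3ES2 cells were grown to confluence in DMEM with 10% FCS, then switched to serum-free DMEM containing compound (0, 1.0 or 5.0 µM) for 48 h. Total RNA was extracted by phenol/guanidinium isothiocyanate, denatured in 2.2 M formaldehyde and run on a 1.2% agarose formaldehyde gel. It was blotted to nylon and probed with a 32P full-length HBV probe. The 3.5 kb and 2.4/2.1 kb bands were normalized to GAPDH.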

Hepatitis B virus [5] = assay: Antiviral activity against Hepatitis B virus infected in human 1.3ES2 cells assessed as inhibition of viral DNA replication at 5 uM after 72 hrs by RT-PCR analysis; type: functional, organism-based
Outline: (§2)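 1.3ES2 cells (HepG2 clone stably carrying a 1.3-fold HBV ayw genome) were seeded in 100 mm dishes, then exposed to compound (0, 1.0 or 5.0 µM) in serum-free DMEM for 72 h. Virion-associated HBV DNA in the medium was quantified by real-time PCR against a plasmid standard curve (10^3–10^7 copies), with 45 cycles of 95 °C 12 s and 54 °C 20 s. Mean ± S.D., n = 3.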

Hepatitis B virus [6] = assay: Antiviral activity against Hepatitis B virus infected in human 1.3ES2 cells assessed as reduction of large HBsAg mRNA level after 48 hrs by Northern blot analysis; type: functional, organism-based; outline: as §1
Hepatitis B virus [7] = assay: Antiviral activity against Hepatitis B virus infected in human 1.3ES2 cells assessed as reduction of middle/major HBsAg mRNA level after 48 hrs by Northern blot analysis; type: functional, organism-based; outline: as §1
Hepatitis B virus [8] = assay: Antiviral activity against Hepatitis B virus infected in human 1.3ES2 cells assessed as inhibition of viral DNA replication after 72 hrs by RT-PCR analysis; type: functional, organism-based; outline: as §2
Hepatitis B virus [9] = assay: Antiviral activity against Hepatitis B virus infected in human 1.3ES2 cells assessed as reduction of HBeAg mRNA and pregenomic RNA level after 48 hrs by Northern blot analysis; type: functional, organism-based; outline: as §1
Hepatitis B virus [10] = assay: Antiviral activity against Hepatitis B virus infected in human HepA2 cells assessed as inhibition of viral core promoter activity after 24 hrs by luciferase reporter gene assay
Hepatitis B virus [11] = assay: Antiviral activity against Hepatitis B virus infected in human HepA2 cells assessed as inhibition of viral core promoter activity at 0.03 uM after 24 hrs by luciferase reporter gene assay; conditions: HepA2, 24 h

In the case of `CCCCCC(=O)OCc1cc2ccc3c(c2c(-c2ccc(O)c(O)c2)c1COC(=O)CCCCC)OCO3`, the EC50 (Hepatitis B virus [1]) is reported as over 12.5 µM and the CC50 at 48 h [2] is reported as over 12.5 µM.

For `COc1cc(-c2c3c(cc4ccc5c(c24)OCO5)COC3=O)ccc1O`, the EC50 (Hepatitis B virus [1]) was 3.94 µM and the CC50 at 48 h [2] was over 12.5 µM.

Compound `CCCCCC(=O)OCc1cc2ccc3c(c2c(-c2ccc4c(c2)OCO4)c1CO)OCO3` has an EC50 (Hepatitis B virus [1]) of 1.9 µM and a CC50 at 48 h [2] of over 12.5 µM.

With `CCCCCOC(=O)CN1Cc2c(cc3ccc4c(c3c2-c2ccc3c(c2)OCO3)OCO4)C1=O` the EC50 (Hepatitis B virus [1]) was over 12.5 µM and the CC50 at 48 h [2] was 3.05 µM.

With `OCc1cc2ccc3c(c2c(-c2ccc(O)c(O)c2)c1CO)OCO3` the EC50 (Hepatitis B virus [1]) was over 12.5 µM and the CC50 at 48 h [2] was over 12.5 µM.

In the case of `O=C1OCc2cc3ccc4c(c3c(-c3ccc(O)c(O)c3)c21)OCO4`, the EC50 (Hepatitis B virus [1]) is reported as 3.4 µM and the CC50 at 48 h [2] is reported as over 12.5 µM.

`O=C1OCc2c1cc1ccc3c(c1c2-c1ccc2c(c1)OCO2)OCO3` [HELIOXANTHIN] showed an inhibition at 3 µM (Hepatitis B virus [3]) of 30%.

Compound `CCCCCC(=O)OCc1cc2ccc3c(c2c(-c2ccc(O)c(OC)c2)c1COC(=O)CCCCC)OCO3` has an EC50 (Hepatitis B virus [1]) of over 12.5 µM and a CC50 at 48 h [2] of over 12.5 µM.

For `CCCCCC(=O)OCc1cc2ccc3c(c2c(-c2ccc(OC)c(OC)c2)c1CO)OCO3`, the EC50 (Hepatitis B virus [1]) was over 12.5 µM and the CC50 at 48 h [2] was over 12.5 µM.

Compound `COc1ccc(-c2c(COC(C)=O)c(COC(C)=O)cc3ccc4c(c23)OCO4)cc1OC(C)=O` has an EC50 (Hepatitis B virus [1]) of 0.65 µM and a CC50 at 48 h [2] of over 12.5 µM.

Compound `COc1ccc(-c2c(CO)c(CO)cc3ccc4c(c23)OCO4)cc1O` has an EC50 (Hepatitis B virus [1]) of 0.67 µM and a CC50 at 48 h [2] of over 12.5 µM.

In the case of `CC(=O)OCc1cc2ccc3c(c2c(-c2ccc(O)c(OC(C)=O)c2)c1COC(C)=O)OCO3`, the EC50 (Hepatitis B virus [1]) is reported as over 12.5 µM and the CC50 at 48 h [2] is reported as over 12.5 µM.

With `COc1cc(-c2c(CO)c(CO)cc3ccc4c(c23)OCO4)ccc1O` the EC50 (Hepatitis B virus [1]) was 2.73 µM and the CC50 at 48 h [2] was over 12.5 µM.

Compound `CCCCCC(=O)OCc1cc2ccc3c(c2c(-c2ccc(OC)c(O)c2)c1CO)OCO3` has an EC50 (Hepatitis B virus [1]) of 1.97 µM and a CC50 at 48 h [2] of over 12.5 µM.

Work on `CC(=O)OCc1cc2ccc3c(c2c(-c2ccc(O)c(O)c2)c1COC(C)=O)OCO3` yielded an EC50 (Hepatitis B virus [1]) of over 12.5 µM and a CC50 at 48 h [2] of over 12.5 µM.

In the case of `COc1cc(-c2c3c(cc4ccc5c(c24)OCO5)C(=O)OC3)ccc1O`, the CC50 at 48 h [2] is reported as over 12.5 µM.

`COc1ccc(-c2c(CO)c(COC(C)=O)cc3ccc4c(c23)OCO4)cc1OC` showed an EC50 (Hepatitis B virus [1]) of 3.7 µM and a CC50 at 48 h [2] of over 12.5 µM.

With `CCCCCC(=O)OCc1cc2ccc3c(c2c(-c2ccc4c(c2)OCO4)c1COC(=O)CCCCC)OCO3` the EC50 (Hepatitis B virus [1]) was 1.9 µM and the CC50 at 48 h [2] was over 12.5 µM.

Work on `COc1cc(-c2c(COC(C)=O)c(COC(C)=O)cc3ccc4c(c23)OCO4)ccc1OC(C)=O` yielded an EC50 (Hepatitis B virus [1]) of 2.77 µM and a CC50 at 48 h [2] of over 12.5 µM.

Work on `CCCCCCCCOC(=O)CN1Cc2c(cc3ccc4c(c3c2-c2ccc3c(c2)OCO3)OCO4)C1=O` yielded an EC50 (Hepatitis B virus [1]) of over 6 µM and a CC50 at 48 h [2] of over 12.5 µM.

For `N#CCCCCCCCCOc1ccc(-c2c3c(cc4ccc5c(c24)OCO5)C(=O)OC3)cc1O`, the EC50 (Hepatitis B virus [1]) was over 12.5 µM and the CC50 at 48 h [2] was over 12.5 µM.

`COc1cc(-c2c(COC(C)=O)c(COC(C)=O)cc3ccc4c(c23)OCO4)ccc1O` gave an EC50 (Hepatitis B virus [1]) of over 12.5 µM and a CC50 at 48 h [2] of over 12.5 µM.

In the case of `COc1cc(-c2c3c(cc4ccc5c(c24)OCO5)C(=O)OC3)ccc1OC(C)=O`, the Activity (Hepatitis B virus [4]) is reported as “inactive”, the EC50 (Hepatitis B virus [1]) is reported as over 6 µM and the CC50 at 48 h [2] is reported as over 12.5 µM. The inhibition (Hepatitis B virus [5]) was “inactive”.

Compound `COC(=O)CN1Cc2c(cc3ccc4c(c3c2-c2ccc3c(c2)OCO3)OCO4)C1=O` has an EC50 (Hepatitis B virus [1]) of 0.86 µM and a CC50 at 48 h [2] of over 12.5 µM.

For `N#Cc1cc2ccc3c(c2c(-c2ccc4c(c2)OCO4)c1C#N)OCO3`, the EC50 (Hepatitis B virus [1]) was over 6 µM and the CC50 at 48 h [2] was over 12.5 µM.

Work on `CC(=O)OCc1cc2ccc3c(c2c(-c2ccc4c(c2)OCO4)c1CO)OCO3` yielded a CC50 at 48 h [2] of over 12.5 µM.

`COc1ccc(-c2c3c(cc4ccc5c(c24)OCO5)C(=O)OC3)cc1OC` showed an EC50 (Hepatitis B virus [1]) of over 6 µM.

`COc1cc(-c2c(CO)c(COC(C)=O)cc3ccc4c(c23)OCO4)ccc1O` showed an EC50 (Hepatitis B virus [1]) of over 12.5 µM and a CC50 at 48 h [2] of over 12.5 µM.

For `CCCCCC(=O)OCc1cc2ccc3c(c2c(-c2ccc(OC)c(O)c2)c1COC(=O)CCCCC)OCO3`, the EC50 (Hepatitis B virus [1]) was 3.33 µM and the CC50 at 48 h [2] was over 12.5 µM.

Work on `O=C1OCc2c1cc1ccc3c(c1c2-c1ccc2c(c1)OC(F)(F)O2)OCO3` yielded an EC50 (Hepatitis B virus [1]) of 0.38 µM and a CC50 at 48 h [2] of over 12.5 µM.

In the case of `COc1ccc(-c2c(CO)c(COC(C)=O)cc3ccc4c(c23)OCO4)cc1O`, the EC50 (Hepatitis B virus [1]) is reported as 0.49 µM and the CC50 at 48 h [2] is reported as over 12.5 µM.

For `O=C(O)CN1Cc2c(cc3ccc4c(c3c2-c2ccc3c(c2)OCO3)OCO4)C1=O`, the EC50 (Hepatitis B virus [1]) was over 6 µM and the CC50 at 48 h [2] was over 12.5 µM.

For `CC(=O)OCc1cc2ccc3c(c2c(-c2ccc(OC(C)=O)c(OC(C)=O)c2)c1COC(C)=O)OCO3`, the EC50 (Hepatitis B virus [1]) was over 12.5 µM and the CC50 at 48 h [2] was over 12.5 µM.

For `COc1ccc(-c2c3c(cc4ccc5c(c24)OCO5)C(=O)OC3)cc1OC(C)=O`, the Activity (Hepatitis B virus [6]) was “Dose-dependent effect”, the Activity (Hepatitis B virus [7]) was “Dose-dependent effect” and the inhibition (Hepatitis B virus [1]) was “Dose-dependent effect”. The EC50 (Hepatitis B virus [1]) was 0.06 µM, the CC50 at 48 h [2] was over 12.5 µM and the inhibition (Hepatitis B virus [8]) was “Dose-dependent effect”. The Activity (Hepatitis B virus [9]) was “Dose-dependent effect”, the inhibition (Hepatitis B virus [10]) was “Dose-dependent effect” and the inhibition at 0.03 µM (Hepatitis B virus [11]) was 40%.

With `N#CCCN1Cc2c(cc3ccc4c(c3c2-c2ccc3c(c2)OCO3)OCO4)C1=O` the EC50 (Hepatitis B virus [1]) was over 6 µM and the CC50 at 48 h [2] was over 12.5 µM.

Work on `COc1ccc(-c2c(CO)c(CO)cc3ccc4c(c23)OCO4)cc1OC` yielded an EC50 (Hepatitis B virus [1]) of over 12.5 µM and a CC50 at 48 h [2] of over 12.5 µM.

For `CCCCCC(=O)OCc1cc2ccc3c(c2c(-c2ccc(OC)c(OC(=O)CCCCC)c2)c1COC(=O)CCCCC)OCO3`, the EC50 (Hepatitis B virus [1]) was over 12.5 µM and the CC50 at 48 h [2] was over 12.5 µM.

Compound `CC(=O)Oc1cc(-c2c3c(cc4ccc5c(c24)OCO5)C(=O)OC3)ccc1OCCCCCCCCC#N` has an EC50 (Hepatitis B virus [1]) of over 12.5 µM and a CC50 at 48 h [2] of over 12.5 µM.

`COc1ccc(-c2c(COC(C)=O)c(COC(C)=O)cc3ccc4c(c23)OCO4)cc1OC` showed an EC50 (Hepatitis B virus [1]) of 3.03 µM and a CC50 at 48 h [2] of over 12.5 µM.

Work on `COc1ccc(-c2c3c(cc4ccc5c(c24)OCO5)COC3=O)cc1O` yielded an EC50 (Hepatitis B virus [1]) of 1.74 µM and a CC50 at 48 h [2] of over 12.5 µM.

In the case of `O=C1c2cc3ccc4c(c3c(-c3ccc5c(c3)OCO5)c2CN1CCO)OCO4`, the EC50 (Hepatitis B virus [1]) is reported as over 6 µM and the CC50 at 48 h [2] is reported as over 12.5 µM.
